Data reported in ChEMBL document CHEMBL1138614, “Synthesis and antibacterial activities of novel oxazolidinones having spiro[2,4]heptane moieties” (2009).
Converted amounts (≈) assume the structure as drawn.

Key:
Format in all cases: functional
Enterococcus [1] = assay: Antibacterial activity against vancomycin-resistant Enterococcus 2 after 18 to 20 hrs by agar dilution method
Procedure, shortened: (§1)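 Agar dilution MIC on test agar. Bacteria grown overnight in tryptosoy broth, diluted in the same broth to about 10⁶ cells/mL, then applied with an inoculating device onto agar holding serial twofold dilutions of compound. Plates incubated at 37 °C for 18–20 h. MIC taken as the lowest concentration visibly inhibiting growth, in µg/ml.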

Enterococcus [2] = assay: Antibacterial activity against vancomycin-resistant Enterococcus 5 after 18 to 20 hrs by agar dilution method; procedure, shortened: as §1
Enterococcus faecium [3] = assay: Antibacterial activity against Enterococcus faecium C803 after 18 to 20 hrs by agar dilution method; procedure, shortened: as §1
Enterococcus [4] = assay: Antibacterial activity against vancomycin-resistant Enterococcus 1 after 18 to 20 hrs by agar dilution method; procedure, shortened: as §1
Staphylococcus = assay: Antibacterial activity against Coagulase negative Staphylococcus after 18 to 20 hrs by agar dilution method
Procedure, shortened: (§2)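 Agar dilution: bacteria grown overnight in tryptosoy broth and diluted in the same broth to about 10⁶ cells/mL. A multipoint inoculating device spotted them onto test agar carrying serial twofold dilutions of compound. Plates were held at 37 °C for 18–20 h. MIC (µg/ml) was read as the lowest concentration giving visible inhibition of growth.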

Enterococcus faecalis [5] = assay: Antibacterial activity against Enterococcus faecalis C474 after 18 to 20 hrs by agar dilution method; procedure, shortened: as §2
Staphylococcus aureus [6] = assay: Antibacterial activity against methicillin-resistant Staphylococcus aureus after 18 to 20 hrs by agar dilution method; procedure, shortened: as §1
Enterococcus faecium [7] = assay: Antibacterial activity against vancomycin-resistant Enterococcus faecium after 18 to 20 hrs by agar dilution method; procedure, shortened: as §1
Enterococcus faecalis [8] = assay: Antibacterial activity against vancomycin-resistant Enterococcus faecalis after 18 to 20 hrs by agar dilution method; procedure, shortened: as §1
Enterococcus [9] = assay: Antibacterial activity against vancomycin-resistant Enterococcus 6 after 18 to 20 hrs by agar dilution method; procedure, shortened: as §1
Streptococcus pneumoniae = assay: Antibacterial activity against Streptococcus pneumoniae C402 after 18 to 20 hrs by agar dilution method; procedure, shortened: as §2
Enterococcus [10] = assay: Antibacterial activity against vancomycin-resistant Enterococcus 4 after 18 to 20 hrs by agar dilution method; procedure, shortened: as §1
Streptococcus pyogenes = assay: Antibacterial activity against Streptococcus pyogenes ATCC 8736 after 18 to 20 hrs by agar dilution method; procedure, shortened: as §2
Enterococcus [11] = assay: Antibacterial activity against vancomycin-resistant Enterococcus 3 after 18 to 20 hrs by agar dilution method; procedure, shortened: as §1
Haemophilus influenzae = assay: Antibacterial activity against Haemophilus influenzae after 18 to 20 hrs by agar dilution method; procedure, shortened: as §2
Streptococcus agalactiae = assay: Antibacterial activity against Streptococcus agalactiae ATCC 2901 after 18 to 20 hrs by agar dilution method; procedure, shortened: as §2
Staphylococcus aureus [12] = assay: Antibacterial activity against Staphylococcus aureus C463 after 18 to 20 hrs by agar dilution method; procedure, shortened: as §1

| SMILES | MIC (Enterococcus [1]) | MIC (Enterococcus [2]) | MIC (Enterococcus faecium [3]) | MIC (Enterococcus [4]) | MIC (Staphylococcus) | MIC (Enterococcus faecalis [5]) | MIC (Staphylococcus aureus [6]) | MIC (Enterococcus faecium [7]) | MIC (Enterococcus faecalis [8]) | MIC (Enterococcus [9]) | MIC (Streptococcus pneumoniae) | MIC (Enterococcus [10]) | MIC (Streptococcus pyogenes) | MIC (Enterococcus [11]) | MIC (Haemophilus influenzae) | MIC (Streptococcus agalactiae) | MIC (Staphylococcus aureus [12]) |
| --- | --- | --- | --- | --- | --- | --- | --- | --- | --- | --- | --- | --- | --- | --- | --- | --- | --- |
| CC(=O)NC[C@H]1CN(c2ccc(N3CC(N)C4(CC4)C3)c(F)c2)C(=O)O1 (stereo not given in full) | 6.25 µg/mL (≈ 17.2 µM) | 6.25 µg/mL (≈ 17.2 µM) | 6.25 µg/mL (≈ 17.2 µM) | 12.5 µg/mL (≈ 34.5 µM) | 6.25 µg/mL (≈ 17.2 µM) | 6.25 µg/mL (≈ 17.2 µM) | 6.25 µg/mL (≈ 17.2 µM) | 6.25 µg/mL (≈ 17.2 µM) | 12.5 µg/mL (≈ 34.5 µM) | 12.5 µg/mL (≈ 34.5 µM) | 6.25 µg/mL (≈ 17.2 µM) | 6.25 µg/mL (≈ 17.2 µM) | 6.25 µg/mL (≈ 17.2 µM) | 6.25 µg/mL (≈ 17.2 µM) | 6.25 µg/mL (≈ 17.2 µM) | 6.25 µg/mL (≈ 17.2 µM) | 6.25 µg/mL (≈ 17.2 µM) |
| CC(=O)NC[C@H]1CN(c2ccc(N3CC(O)C4(CC4)C3)c(F)c2)C(=O)O1 (stereo not given in full) | 6.25 µg/mL (≈ 17.2 µM) | 6.25 µg/mL (≈ 17.2 µM) | 6.25 µg/mL (≈ 17.2 µM) | 3.12 µg/mL (≈ 8.59 µM) | 12.5 µg/mL (≈ 34.4 µM) | 12.5 µg/mL (≈ 34.4 µM) | 6.25 µg/mL (≈ 17.2 µM) | 6.25 µg/mL (≈ 17.2 µM) | 6.25 µg/mL (≈ 17.2 µM) | 3.12 µg/mL (≈ 8.59 µM) | 3.12 µg/mL (≈ 8.59 µM) | 6.25 µg/mL (≈ 17.2 µM) | 6.25 µg/mL (≈ 17.2 µM) | 6.25 µg/mL (≈ 17.2 µM) | 6.25 µg/mL (≈ 17.2 µM) | 6.25 µg/mL (≈ 17.2 µM) | 12.5 µg/mL (≈ 34.4 µM) |
| CC(=O)NC[C@H]1CN(c2ccc(N3C/C(=N\O)C4(CC4)C3)c(F)c2)C(=O)O1 | 6.25 µg/mL (≈ 16.6 µM) | 6.25 µg/mL (≈ 16.6 µM) | 12.5 µg/mL (≈ 33.2 µM) | 12.5 µg/mL (≈ 33.2 µM) | 25 µg/mL (≈ 66.4 µM) | 25 µg/mL (≈ 66.4 µM) | 12.5 µg/mL (≈ 33.2 µM) | 12.5 µg/mL (≈ 33.2 µM) | 12.5 µg/mL (≈ 33.2 µM) | 12.5 µg/mL (≈ 33.2 µM) | 12.5 µg/mL (≈ 33.2 µM) | 6.25 µg/mL (≈ 16.6 µM) | 6.25 µg/mL (≈ 16.6 µM) | 6.25 µg/mL (≈ 16.6 µM) | 12.5 µg/mL (≈ 33.2 µM) | 6.25 µg/mL (≈ 16.6 µM) | 12.5 µg/mL (≈ 33.2 µM) |
| CCCO/N=C1\CN(c2ccc(N3C[C@H](CNC(C)=O)OC3=O)cc2F)CC12CC2 | 12.5 µg/mL (≈ 29.9 µM) | 12.5 µg/mL (≈ 29.9 µM) | 12.5 µg/mL (≈ 29.9 µM) | 12.5 µg/mL (≈ 29.9 µM) | 12.5 µg/mL (≈ 29.9 µM) | 25 µg/mL (≈ 59.7 µM) | 12.5 µg/mL (≈ 29.9 µM) | 12.5 µg/mL (≈ 29.9 µM) | 25 µg/mL (≈ 59.7 µM) | 12.5 µg/mL (≈ 29.9 µM) | 12.5 µg/mL (≈ 29.9 µM) | 12.5 µg/mL (≈ 29.9 µM) | 12.5 µg/mL (≈ 29.9 µM) | 12.5 µg/mL (≈ 29.9 µM) | 25 µg/mL (≈ 59.7 µM) | 12.5 µg/mL (≈ 29.9 µM) | 25 µg/mL (≈ 59.7 µM) |
| CC(=O)NC[C@H]1CN(c2ccc(N3CC(F)C4(CC4)C3)c(F)c2)C(=O)O1 (stereo not given in full) | 1.56 µg/mL (≈ 4.27 µM) | 0.78 µg/mL (≈ 2.13 µM) | 0.78 µg/mL (≈ 2.13 µM) | 1.56 µg/mL (≈ 4.27 µM) | 3.12 µg/mL (≈ 8.54 µM) | 1.56 µg/mL (≈ 4.27 µM) | 0.78 µg/mL (≈ 2.13 µM) | 1.56 µg/mL (≈ 4.27 µM) | 1.56 µg/mL (≈ 4.27 µM) | 1.56 µg/mL (≈ 4.27 µM) | 1.56 µg/mL (≈ 4.27 µM) | 0.78 µg/mL (≈ 2.13 µM) | 1.56 µg/mL (≈ 4.27 µM) | 3.12 µg/mL (≈ 8.54 µM) | 0.39 µg/mL (≈ 1.07 µM) | 0.78 µg/mL (≈ 2.13 µM) | 3.12 µg/mL (≈ 8.54 µM) |
| CC(=O)NC[C@H]1CN(c2ccc(N3C/C(=N\N)C4(CC4)C3)c(F)c2)C(=O)O1 | 25 µg/mL (≈ 66.6 µM) | 12.5 µg/mL (≈ 33.3 µM) | 25 µg/mL (≈ 66.6 µM) | 12.5 µg/mL (≈ 33.3 µM) | 12.5 µg/mL (≈ 33.3 µM) | 25 µg/mL (≈ 66.6 µM) | 25 µg/mL (≈ 66.6 µM) | 25 µg/mL (≈ 66.6 µM) | 50 µg/mL (≈ 133 µM) | 25 µg/mL (≈ 66.6 µM) | 25 µg/mL (≈ 66.6 µM) | 25 µg/mL (≈ 66.6 µM) | 12.5 µg/mL (≈ 33.3 µM) | 12.5 µg/mL (≈ 33.3 µM) | 25 µg/mL (≈ 66.6 µM) | 25 µg/mL (≈ 66.6 µM) | 25 µg/mL (≈ 66.6 µM) |
| CCO/N=C1\CN(c2ccc(N3C[C@H](CNC(C)=O)OC3=O)cc2F)CC12CC2 | 6.25 µg/mL (≈ 15.5 µM) | 6.25 µg/mL (≈ 15.5 µM) | 12.5 µg/mL (≈ 30.9 µM) | 12.5 µg/mL (≈ 30.9 µM) | 12.5 µg/mL (≈ 30.9 µM) | 25 µg/mL (≈ 61.8 µM) | 12.5 µg/mL (≈ 30.9 µM) | 12.5 µg/mL (≈ 30.9 µM) | 12.5 µg/mL (≈ 30.9 µM) | 6.25 µg/mL (≈ 15.5 µM) | 12.5 µg/mL (≈ 30.9 µM) | 12.5 µg/mL (≈ 30.9 µM) | 12.5 µg/mL (≈ 30.9 µM) | 6.25 µg/mL (≈ 15.5 µM) | 12.5 µg/mL (≈ 30.9 µM) | 12.5 µg/mL (≈ 30.9 µM) | 12.5 µg/mL (≈ 30.9 µM) |
| CC(=O)NC[C@H]1CN(c2ccc(N3CC(=O)C4(CC4)C3)c(F)c2)C(=O)O1 | 1.56 µg/mL (≈ 4.32 µM) | 3.12 µg/mL (≈ 8.63 µM) | 1.56 µg/mL (≈ 4.32 µM) | 3.12 µg/mL (≈ 8.63 µM) | 3.12 µg/mL (≈ 8.63 µM) | 6.25 µg/mL (≈ 17.3 µM) | 3.12 µg/mL (≈ 8.63 µM) | 1.56 µg/mL (≈ 4.32 µM) | 1.56 µg/mL (≈ 4.32 µM) | 1.56 µg/mL (≈ 4.32 µM) | 0.78 µg/mL (≈ 2.16 µM) | 3.12 µg/mL (≈ 8.63 µM) | 3.12 µg/mL (≈ 8.63 µM) | 1.56 µg/mL (≈ 4.32 µM) | 1.56 µg/mL (≈ 4.32 µM) | 1.56 µg/mL (≈ 4.32 µM) | 3.12 µg/mL (≈ 8.63 µM) |
| CO/N=C1\CN(c2ccc(N3C[C@H](CNC(C)=O)OC3=O)cc2F)CC12CC2 | 3.12 µg/mL (≈ 7.99 µM) | 6.25 µg/mL (≈ 16 µM) | 6.25 µg/mL (≈ 16 µM) | 6.25 µg/mL (≈ 16 µM) | 12.5 µg/mL (≈ 32 µM) | 12.5 µg/mL (≈ 32 µM) | 6.25 µg/mL (≈ 16 µM) | 6.25 µg/mL (≈ 16 µM) | 6.25 µg/mL (≈ 16 µM) | 6.25 µg/mL (≈ 16 µM) | 3.12 µg/mL (≈ 7.99 µM) | 6.25 µg/mL (≈ 16 µM) | 6.25 µg/mL (≈ 16 µM) | 6.25 µg/mL (≈ 16 µM) | 6.25 µg/mL (≈ 16 µM) | 6.25 µg/mL (≈ 16 µM) | 6.25 µg/mL (≈ 16 µM) |
| CC(=O)NC[C@H]1CN(c2ccc(N3CCOCC3)c(F)c2)C(=O)O1 [LINEZOLID] | 1.56 µg/mL (≈ 4.62 µM) | 1.56 µg/mL (≈ 4.62 µM) | 1.56 µg/mL (≈ 4.62 µM) | 1.56 µg/mL (≈ 4.62 µM) | 3.12 µg/mL (≈ 9.25 µM) | 1.56 µg/mL (≈ 4.62 µM) | 1.56 µg/mL (≈ 4.62 µM) | 1.56 µg/mL (≈ 4.62 µM) | 1.56 µg/mL (≈ 4.62 µM) | 1.56 µg/mL (≈ 4.62 µM) | 0.78 µg/mL (≈ 2.31 µM) | 1.56 µg/mL (≈ 4.62 µM) | 1.56 µg/mL (≈ 4.62 µM) | 1.56 µg/mL (≈ 4.62 µM) | 1.56 µg/mL (≈ 4.62 µM) | 1.56 µg/mL (≈ 4.62 µM) | 3.12 µg/mL (≈ 9.25 µM) |
